Assay outcomes deposited in PubChem by several laboratories.
PAFAH1B3 FP inh: inhibitors of human PAFAH1B3. recombinant PAFAH1B3, FP-rhodamine probe, fluorescence polarization. inhibition, % at 3.39 µM. 340,000 tested, 0.28% active;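 active means inhibition above the screen-wide average of all tested compounds plus 3 SD, cut at about 25% in these data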;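 further: 0% = enzyme with DMSO only and 100% = wells lacking PAFAH1B3 protein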
PAFAH2 FP inh: PAFAH2 (human) inhibition; Q99487; recombinant PAFAH2, FP-rhodamine activity probe, fluorescence polarization; inhibition, % at 3.39 µM; 340,000 tested, 0.99% active; AID 492956;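 active means inhibition above the mean over all tested compounds plus 3 SD, cut at about 30% in these data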;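 further: inhibitors block probe labeling of enzyme so polarization drops; 0% = enzyme with DMSO and 100% = wells lacking PAFAH2 protein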
PAFAH1B2 inh: blocks human PAF acetylhydrolase 1b catalytic subunit 2 | inhibition, % at 3.39 µM | recombinant PAFAH1B2, FP-rhodamine activity probe, fluorescence polarization | P68402 | 340,000 tested, 1.2% active | AID 492953;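 active means inhibition above the mean of all tested compounds plus 3 SD, cut at about 24% in these data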;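 further: 0% = enzyme with DMSO and 100% = wells lacking PAFAH1B2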
TDP2 absorb: TDP2 (human) inhibition, absorbance primary screen; O95551; recombinant TDP2, T5PNP hydrolysis, p-nitrophenol absorbance 415 nm; inhibition, % at 12.8 µM; 370,000 tested, 0.34% active; AID 720702;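 active means inhibition above the mean of all tested compounds plus 3 SD, set per campaign, cut at about 25% in these data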;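 further: 0% = DMSO with enzyme and 100% = buffer with substrate but no TDP2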
Target sequence (O95551 whole entry, looked up): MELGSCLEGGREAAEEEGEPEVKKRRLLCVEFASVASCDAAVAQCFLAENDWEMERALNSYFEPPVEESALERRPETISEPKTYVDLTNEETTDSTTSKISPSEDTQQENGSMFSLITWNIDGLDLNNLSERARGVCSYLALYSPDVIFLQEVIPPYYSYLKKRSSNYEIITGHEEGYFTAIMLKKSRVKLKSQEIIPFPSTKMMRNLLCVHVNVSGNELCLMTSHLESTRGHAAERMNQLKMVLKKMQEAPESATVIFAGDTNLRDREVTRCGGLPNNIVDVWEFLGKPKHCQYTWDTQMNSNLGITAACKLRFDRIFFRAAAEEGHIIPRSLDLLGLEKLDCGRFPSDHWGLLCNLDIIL
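System: recombinant human TDP2 / Amount: 120 nM TDP2 per well / Also added: 5 mM T5PNP chromogenic substrate / Doses: 12.8 µM single point, 1% DMSO / Incubation: 2 h at 37 °C / Detection: p-Nitrophenol epi absorbance / Evaluation: % inhibition relative to enzyme-containing and enzyme-free wells / Repeats: singlicate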
Apaf-1 inh: inhibitors of human Apaf-1 apoptosome; O14727; reconstituted apoptosome caspase-3 activity, DEVD-Rh110 fluorescence; inhibition, % at 20 µM; 330,000 tested, 0.71% active; active means inhibition of at least 40% at 20 µM;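 further: plate controls were DMSO wells for no effect and DEVD-CHO caspase inhibitor wells for full effect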
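System: reconstituted apoptosome with Apaf-1, cytochrome c, caspase-9, procaspase-3, dATP; Signal: Rh110 fluorescence intensity; Schedule: 30 min compound preincubation, 50 min activation, room temperature; Reagent: cytochrome c trigger plus (Z-DEVD)2-Rh110 caspase-3 substrate.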
* hit, by the source's call; x = no result shown. This is a sample that favours compounds with a hit; in the whole collection about 2.3% have one here.

SMILES	PAFAH1B3 FP inh	PAFAH2 FP inh	PAFAH1B2 inh	TDP2 absorb	Apaf-1 inh
CN(C)CCCNS(=O)(=O)c1ccc(N2CCC(c3ccc(Cl)cc3)=N2)cc1	x	x	x	1	73*
Cc1nnc(SCC(=O)N2CCN(S(=O)(=O)c3ccc(Cl)cc3)CC2)[nH]c1=O	3	4	30*	2	4
O=C(Nc1ccc2c(c1)OCO2)[C@@H]1[C@@H]2C(=O)N(C3CCCCC3)C(=O)[C@@H]2C2c3ccccc3C=CN21 (stereo partly drawn)	x	x	x	5	42*
C[C@H](O)[C@@H]1CN2CCc3c([nH]c4c(-c5ccccc5)cccc34)[C@@H]2C[C@@H]1N(C)C(=S)Nc1ccc(C#N)cc1	x	x	x	-2	x
COC(=O)[C@]12C[C@H](CC(=O)NCc3cccc(C(F)(F)F)c3)C(=O)N(Cc3ccco3)C1=C[C@H](COCc1ccccc1)O[C@@H]2C	x	x	x	-7	x
O=C(CSc1ccccc1F)OCC(=O)N1CCN(C(=O)c2ccco2)CC1	-1	13	2	10	0
O=C(COC(=O)C1CC2C=CC1C2)Nc1ccc2c(c1)OC(F)(F)O2 (stereo not drawn)	1	46*	0	2	4
CCCCCCCCn1ccc(=N)cc1	11	5	-4	3	-15
O=C(OCc1cn(Cc2ccc(C(F)(F)F)cc2)nn1)N1CCCC1	x	x	x	0	x
C/C(=N\NC(=O)c1cc(O)cc(O)c1)c1ccc(NC(=O)Cc2ccccc2)cc1	35*	27	19	7	8
CCN1CCN(CCc2nc3cc(NC(=O)COc4ccc(Cl)cc4)ccc3n2C)CC1	5	5	5	-10	8
Cn1cnnc1Sc1ccc(/C=C(\CCC(=O)O)c2nc3ccccc3s2)cc1[N+](=O)[O-]	3	-3	26*	10	-2
NC(=O)NC(=O)COC(=O)/C=C/c1cccs1	6	2	6	4	0
O=C(COC(=O)Cc1c(Cl)cccc1Cl)NC1CCCC1	0	10	6	-3	12
O=C(COC(=O)CCc1c[nH]c(=O)[nH]1)Nc1ccccc1	-1	34*	1	2	-4
C#CCOCCOCCOCCNc1nc(N2CCN(C(=O)CCCCCCCCCCNC(=O)[C@H]([C@@H](C)CC)n3cc(CCCCCN)nn3)CC2)nc(N2CCN(C(=O)CCCCCCCCCCNC(=O)[C@@H]([C@H](C)O)n3cc(C)nn3)CC2)n1	-5	1	3	x	50*
CCN(CC)c1ccc(C(=O)OCC(=O)NCC2CCCO2)cc1 (stereo not drawn)	0	73*	5	-13	8
O=C(CCN1CCN(S(=O)(=O)c2ccc(Br)cc2)CC1)Nc1ccccc1F	8	-5	25*	4	22
CC(C)NC(=S)NC(=O)/C=C/c1ccc(F)cc1	-12	0	-4	6	2
O=C(CN1CCN(S(=O)(=O)c2ccccc2)CC1)NC1CC1	3	-9	6	0	-4
Cc1ccc(C(=O)c2c3ccc(N)cc3nn2CCC(N)=O)cc1	10	5	10	4	82*
O=C(O)c1ccc(NS(=O)(=O)c2ccc(Cl)c(Cl)c2)cc1O	2	2	33*	-1	1
O=[N+]([O-])c1cc(-c2cnc3ccccc3n2)ccc1Oc1ccc(F)cc1	6	-12	58*	-3	4
Cc1cc(C)c2c(-n3cccc3)c(C(=O)NNS(=O)(=O)c3ccc(Cl)cc3)sc2n1	2	8	37*	-9	19
Cc1cc(Br)ccc1SCC(=O)OCC(=O)N1CCN(C(=O)c2ccco2)CC1	-1	28	27*	-2	8
SMILES	PAFAH1B3 FP inh	PAFAH2 FP inh	PAFAH1B2 inh	TDP2 absorb	Apaf-1 inh
O=S(=O)(NC(=NCCc1ccc(Cl)cc1)c1ccccc1Cl)c1cccs1	-1	15	47*	-8	21
CCC(C)(C)C1CCc2c(sc(NC(=O)c3ccccc3C(=O)O)c2C#N)C1 (stereo not drawn)	11	15	67*	-7	11
CN(CC(=O)NCC(=O)Nc1ccc(F)cc1)CC(=O)Nc1ccc(Cl)c(C(F)(F)F)c1	0	0	28*	-3	x
COc1cccc(/C=C/C(=O)OCC(=O)NC2CCCC2)c1	x	x	x	-6	x
O=C(O)c1[nH]c2ccccc2c1-c1ccccc1	-2	-7	14	5	7
S=C1Cc2ccccc2N1	29*	41*	18	15	x
COc1ccc(C=Nn2c(-c3ccc(F)cc3)n[nH]c2=S)cc1OCc1ccccc1	x	x	x	10	x
CCCC1CCC2(CCCN2CCOC(=O)Nc2ccc(OC)cc2)CC1 (stereo not drawn)	x	x	x	2	x
N#Cc1nc(COc2ccc(Br)cc2)oc1NCCCn1ccnc1	-1	0	25*	4	24
O=C(O)CN1C(=O)/C(=C\c2cc(Br)ccc2OCc2ccc(F)cc2)SC1=S	16	50*	13	24	10
CC(C)C(=O)COc1c2occc2cc2ccc(=O)oc12	9	4	10	-7	-2
